Assay results from different studies.
Compare with care: the assays were run in different laboratories.
Cell line: MCF7
Read-out: cell growth or viability

SMILES	method	time	IC50
c1ccc2c(c1)CCc1c-2[nH]c2ccccc12	MTT	72 h	> 75 µM
N.N.[Cl][Pt][Cl]	SRB	48 h	9.6 µM
C[C@]12C[C@@H](O)[C@H]3[C@@H](CC[C@]4(O)C[C@@H](O)C[C@@H](O)[C@]34CO)[C@@]1(O)CC[C@@H]2c1cn(Cc2ccccc2)nn1	resazurin	72 h	> 100 µM
N.N.[Cl][Pt][Cl]	MTT	48 h	14.2 µM
CO[C@]1([C@@H]2CSC(=O)N2C)C[C@H]2C[C@@H](CC[C@H](C)/C=C\C=C\CC/C(C)=C\C(=O)O2)O1	MTT	72 h	13.1 µM
O=c1ccc2cc3ccoc3cc2o1	WST-1	48 h	32.4 µM
CCC1(c2ccc(N)cc2)CCC(=O)NC1=O (centres unmarked)	CCK-8	48 h	> 50 µM
COc1c2c(cc3c1OCO3)[C@]13C=C[C@H](OC)C[C@@H]1[N@](C2)C[C@H]3OC(=O)c1ccc2ccccc2c1	WST-1	–	> 10 µM
O=c1ccc2ccc3occc3c2o1	WST-1	48 h	7 µM
O=C(Oc1ccc(I)cc1)[c-]1cccc1.[Fe+2].c1cc[cH-]c1	MTT	72 h	256 µM
COC1(C2CSC(=O)N2)CC2CC(CCC(C)C=CC=CCCC(C)=CC(=O)O2)O1 (centres unmarked)	MTT	72 h	10.2 µM
N.N.O=C([O-])C1(C(=O)[O-])CCC1.[Pt+2]	MTT	96 h	> 100 µM
C/C1=C/C(=O)O[C@@H]2C[C@@H](CC[C@H](C)/C=C\C=C\CC1)O[C@@](O)([C@@H]1CSC(=O)N1Cc1ccccc1)C2	MTT	72 h	0.63 µM
O=C(O)CCCc1ccc(N(CCCl)CCCl)cc1	CCK-8	48 h	38.5 µM
CO[C@]1([C@@H]2CSC(=O)N2Cc2ccccc2)C[C@H]2C[C@@H](CC[C@H](C)/C=C\C=C\CC/C(C)=C\C(=O)O2)O1	MTT	72 h	0.78 µM
O=C(Oc1ccc(Br)cc1)[c-]1cccc1.[Fe+2].c1cc[cH-]c1	MTT	72 h	9.2 µM
COC(C(=O)N1C(=O)SCC1C1(OC)CC2CC(CCC(C)C=CC=CCCC(C)=CC(=O)O2)O1)c1ccccc1 (centres unmarked)	MTT	72 h	15.4 µM
C=C(C)C(=O)O[C@H]1CC2=C[C@@H](C/C(C)=C/[C@H]3OC(=O)C(=C)[C@H]13)OC2=O	MTT	24 h	2.3 µM
C/C1=C/C(=O)O[C@@H]2C[C@@H](CC[C@H](C)/C=C\C=C\CC1)O[C@@](OC(=O)c1ccccc1)([C@@H]1CSC(=O)N1)C2	MTT	72 h	0.52 µM
COc1c2c(cc3c1OCO3)[C@]13C=C[C@H](OC)C[C@@H]1[N@](C2)C[C@H]3OC(=O)c1ccco1	WST-1	–	> 10 µM
